Measured values: ChEMBL document CHEMBL1125833, “Anxiolytic properties of certain annelated [1,2,4]triazolo[1,5-c]pyrimidin-5(6H)-ones” (J Med Chem, 1991)
Several values for one entry are separate records, joined by “and”; a condition that tells them apart may be missing. Equal entries are not always repeated.

Assays:
[1] = biological target: GABA-A receptor; anion channel; assay: Displacement of [3H]flunitrazepam (FNZ) from GABA-A benzodiazepine receptor in rat forebrain
[2] = biological target: GABA-A receptor; anion channel (Rattus norvegicus) (UniProt O09028+P15431+P18506+P18508+P19969+P20236+P23574+P23576+P28471+P28473+P30191+P62813+P63079+P63138+Q91ZM7+Q9ES14); assay: GABA ratio measured by the IC50 in the absence of GABA compared to the IC50 in the presence of GABA in rats.
Outline: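 Modified [3H]flunitrazepam binding in rat forebrain, with IC50 measured with and without GABA. Ratio = IC50 without GABA divided by IC50 with GABA.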

[3] = biological target: GABA-A receptor; anion channel; assay: Displacement of [3H]flunitrazepam from GABA-A Benzodiazepine receptors in rat forebrain
[4] = species: Rattus norvegicus; assay: Anxiolytic response measured by antagonism of pentylenetetrazole discriminative stimuli in rats.; type: functional
Outline: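 Rats trained to discriminate a subconvulsant dose of pentylenetetrazole (PTZ) from vehicle. Test compound given 30 min before the PTZ dose. Antagonism of the PTZ stimulus is scored as the anxiolytic response. ED50 values by probit analysis, with 95% confidence limits.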

[5] = test system: Rattus norvegicus; assay: Compound tested for its effect on Nonconflict (VI) operant responding of rats at a dose of 3.0 mg/Kg administered perorally.; type: functional
Outline: (§1)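 Cook-Davidson conflict procedure in rats given oral doses. Rats lever-press for milk reward with shock (conflict, FR) and without shock (nonconflict, VI). Value is % change in response rate, with significance set at P < 0.05. The minimally effective oral dose is taken as the dose raising conflict responding or lowering VI responding.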

[6] = test system: Rattus norvegicus; assay: Compound tested for its effect on conflict (FR) operant responding of rats at a dose of 1.0 mg/Kg administered perorally.; type: functional; outline: as §1
[7] = test system: Rattus norvegicus; assay: Minimal effective oral dose to cause VI response decrement in rats.; type: functional; outline: as §1
[8] = test system: Rattus norvegicus; assay: Minimal effective oral dose to cause increase in conflict response in rats after po administration.; type: functional; outline: as §1
[9] = test system: Rattus norvegicus; assay: Compound tested for its effect on Nonconflict (VI) operant responding of rats at a dose of 1.0 mg/Kg administered perorally.; type: functional; outline: as §1
[10] = test system: Rattus norvegicus; assay: Compound tested for its effect on conflict (FR) operant responding of rats at a dose of 3.0 mg/Kg administered perorally.; type: functional; outline: as §1
[11] = test system: Rattus norvegicus; assay: Compound tested for its effect on Nonconflict (VI) operant responding of rats at a dose of 10.0 mg/Kg administered perorally.; type: functional; outline: as §1
[12] = test system: Rattus norvegicus; assay: Compound tested for its effect on Nonconflict (VI) operant responding of rats at a dose of 30.0 mg/Kg administered perorally.; type: functional; outline: as §1
[13] = test system: Rattus norvegicus; assay: Compound tested for its effect on conflict (FR) operant responding of rats at a dose of 30.0 mg/Kg administered perorally.; type: functional; outline: as §1
[14] = test system: Rattus norvegicus; assay: Minimal effective oral dose to cause ethanol interaction in rats.; type: functional
Outline: (§2)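 Rotorod test of ethanol interaction in male Wistar (Crl:(WI)BR) rats, 130–160 g. Vehicle or test compound (0, 1, 3, 10 mg/kg) given orally 30 min before ethanol. Graded ethanol doses given ip 30 min before rotorod testing. Ethanol ED50 reported with confidence limits, P < 0.05.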

[15] = test system: Rattus norvegicus; assay: Interaction with ethanol in Rotarod performance at a dose of 0 mg/Kg in rats.; type: functional; outline: as §2
[16] = test system: Rattus norvegicus; assay: Interaction with ethanol in Rotarod performance at a dose of 1 mg/Kg in rats.; type: functional; outline: as §2
[17] = test system: Rattus norvegicus; assay: Compound tested for its effect on conflict (FR) operant responding of rats at a dose of 10.0 mg/Kg administered perorally.; type: functional; outline: as §1
[18] = test system: Rattus norvegicus; assay: Interaction with ethanol in Rotarod performance at a dose of 3 mg/Kg in rats.; type: functional; outline: as §2
[19] = test system: Rattus norvegicus; assay: Interaction with ethanol in Rotarod performance at a dose of 10 mg/Kg in rats.; type: functional; outline: as §2
[20] = test system: Rattus norvegicus; assay: Compound tested for its effect on Nonconflict(VI) operant responding of rats at a dose of 3.0 mg/kg administered perorally.; type: functional; conditions: route oral; outline: as §1
[21] = test system: Rattus norvegicus; assay: Compound tested for its effect on conflict(FR) operant responding of rats at a dose of 3.0 mg/kg administered perorally.; type: functional; conditions: route oral; outline: as §1
[22] = test system: Rattus norvegicus; assay: Compound tested for its effect on Nonconflict(VI) operant responding of rats at a dose of 10.0 mg/kg administered perorally.; type: functional; conditions: route oral; outline: as §1
[23] = test system: Rattus norvegicus; assay: Compound tested for its effect on conflict(FR) operant responding of rats at a dose of 10.0 mg/kg administered perorally.; type: functional; conditions: route oral; outline: as §1

## CC(C)N1CCc2nc(O)n3nc(-c4ccccc4F)nc3c2C1
[1]
  IC50: 105 nM

## CC1c2nc(O)n3nc(-c4ccccc4F)nc3c2CN1Cc1ccccc1 (centres undefined)
[1]
  IC50: > 1000 nM

## O=C1C2C=Nc3ccccc3C2=NN1c1ccccc1 (centres undefined) [CGS-8216]
[2]
  GABA ratio: 0.82
[3]
  IC50: 0.45 nM

## Oc1nc2c(c3nc(-c4ccccc4Cl)nn13)CN(Cc1ccccc1)CC2
[1]
  IC50: 1.7 nM
[4]
  ED50: 0.5 mg/kg
[5]
  Change in response rate: -40%
[6]
  Change in response rate: 18%
[7]
  MED: 3 mg/kg
[8]
  MED: 3 mg/kg
[2]
  GABA ratio: 1.4
[9]
  Change in response rate: 1%
[10]
  Change in response rate: 58%

## Oc1nc2c(c3nc(-c4ccccc4F)nn13)CN(CCc1ccccc1)CC2
[1]
  IC50: 28 nM

## Oc1nc2c(c3nc(-c4ccccn4)nn13)CN(Cc1ccccc1)CC2
[1]
  IC50: 20.6 nM
[4]
  ED50: 26 mg/kg
[2]
  GABA ratio: 1.6

## Oc1nc2c(c3nc(-c4ccc[nH]4)nn13)CN(Cc1ccccc1)CC2
[1]
  IC50: 7.6 nM
[4]
  ED50: 17.3 mg/kg
[2]
  GABA ratio: 1.65

## CCN1CCc2nc(O)n3nc(-c4ccccc4F)nc3c2C1
[1]
  IC50: 150 nM

## Oc1nc2c(c3nc(-c4ccc(Cl)cc4)nn13)CN(Cc1ccccc1)CC2
[1]
  IC50: 22.4 nM
[4]
  ED50: 6.43 mg/kg
[7]
  MED: 30 mg/kg
[2]
  GABA ratio: 2.45
[11]
  Change in response rate: 4%
[12]
  Change in response rate: -45%
[13]
  Change in response rate: 104% and 188%

## Oc1nc2c(c3nc(-c4ccccc4)nn13)CN(Cc1ccccc1)CC2
[14]
  MED: 1 mg/kg
[1]
  IC50: 2.19 nM
[4]
  ED50: 2.6 mg/kg
[5]
  Change in response rate: -4%
[6]
  Change in response rate: 35%
[8]
  MED: 3 mg/kg
[15]
  ED50: 1320 mg/kg
[2]
  GABA ratio: 1.4
[9]
  Change in response rate: 0%
[16]
  ED50: 984 mg/kg
[11]
  Change in response rate: 12%
[17]
  Change in response rate: 367%
[10]
  Change in response rate: 167%
[18]
  ED50: 832 mg/kg
[19]
  ED50: 563 mg/kg

## O=C(c1ccccc1)N1CCc2nc(O)n3nc(-c4ccccc4F)nc3c2C1
[1]
  IC50: 50 nM

## NC(Cc1ccccc1)C(=O)N1CCc2nc(O)n3nc(-c4ccccc4F)nc3c2C1 (centres undefined)
[1]
  IC50: > 100 nM

## Oc1nc2c(c3nc(-c4ccccc4F)nn13)CN(Cc1cccnc1)CC2
[20]
  Change in response rate: -8%
[1]
  IC50: 0.74 nM
[4]
  ED50: 3.65 mg/kg
[7]
  MED: 10 mg/kg
[8]
  MED: 10 mg/kg
[21]
  Change in response rate: 129%
[2]
  GABA ratio: 1.4
[22]
  Change in response rate: -21%
[23]
  Change in response rate: 322%

## O=S(=O)(c1cccnc1)N1CCc2nc(O)n3nc(-c4ccccc4F)nc3c2C1
[1]
  IC50: 5.34 nM
[2]
  GABA ratio: 1.3

## Cc1ccc(S(=O)(=O)N2CCc3nc(O)n4nc(-c5ccccc5F)nc4c3C2)cc1
[1]
  IC50: 1.77 nM
[2]
  GABA ratio: 0.99

## O=C(Cc1ccccc1)N1CCc2nc(O)n3nc(-c4ccccc4F)nc3c2C1
[1]
  IC50: 140 nM
